Data as given in ChEMBL document CHEMBL4257556, “Novel 1,3,4-thiadiazole-chalcone hybrids containing catechol moiety: synthesis, antioxidant activity, cytotoxicity and DNA interaction studies” (Medchemcomm, 2018).
Active and inactive are the calls of the source. No cut-off for these calls is given here.

Legend:
[1] = Antioxidant activity assessed as DPPH free radical scavenging activity after 30 mins; assay type: functional
Outline: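 DPPH (0.05 mM in methanol) mixed with equal volume of compound (DMSO solution diluted in methanol), kept in dark at room temperature 30 min; absorbance at 517 nm, methanol control, ascorbic acid positive control. IC50 = concentration giving 50% of maximum scavenging; mean ± SD of independent triplicate experiments.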

[2] = tested on: HeLa; test: Prooxidant activity in human HeLa cells assessed as increase in H2O2-induced reactive oxygen species at 10 uM preincubated for 24 hrs followed by H2O2 addition and measured after 30 mins by dichlorofluorescein dye-based flow cytometric method; assay type: functional, cell-based
Outline: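 HeLa cells pretreated 24 h with 10 μM compound, washed, loaded with 30 μM DCFH-DA in PBS 45 min at 37 °C. One portion read directly (endogenous ROS); other portion exposed to 10 mM H2O2 30 min at 37 °C. DCF green fluorescence by flow cytometry, 20 000 events per sample; mean ± SD of two independent experiments.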

[3] = tested on: HeLa; test: Cytotoxicity against human HeLa cells assessed as decrease in cell survival after 72 hrs by MTT assay; assay type: functional, cell-based
Outline: (§1)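 HeLa (2000/well), A549 and MRC-5 (5000/well) seeded 20 h before treatment; HL-60 (7000/well) 2 h before. Five concentrations (6.25–100 μM or 3.125–50 μM) from 5 mM DMSO stocks, final DMSO ≤1%, 72 h; survival by MTT. Cisplatin positive control; three independent experiments in triplicate.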

[4] = tested on: HL-60; test: Cytotoxicity against human HL60 cells assessed as decrease in cell survival after 72 hrs by MTT assay; assay type: functional, cell-based; conditions: HL-60, 72 h; outline: as §1
[5] = tested on: A549; test: Cytotoxicity against human A549 cells assessed as decrease in cell survival after 72 hrs by MTT assay; assay type: functional, cell-based; conditions: A549, 72 h; outline: as §1
[6] = tested on: MRC5; test: Cytotoxicity against human MRC5 cells assessed as decrease in cell survival after 72 hrs by MTT assay; assay type: cell-based; conditions: MRC5, 72 h; outline: as §1
[7] = tested on: HeLa; test: Cell cycle arrest in human HeLa cells assessed as accumulation at sub-G1 phase at IC50 and 2 times IC50 after 24 hrs by propidium iodide staining-based flow cytometric method; assay type: functional
Outline: (§2)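 HeLa cells treated 24 h at IC50 or 2×IC50 (from 72 h assay), fixed in 70% ethanol, stored at –20 °C ≥1 week, RNase A 30 min 37 °C, propidium iodide stained; flow cytometry, 10 000 gated events. Mean ± SD of three independent experiments; one-way ANOVA with Dunnett's post-test, p < 0.05.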

[8] = tested on: HeLa; test: Cell cycle arrest in human HeLa cells assessed as accumulation at G2/M phase at 2 times IC50 after 24 hrs by propidium iodide staining-based flow cytometric method; assay type: functional; outline: as §2
[9] = tested on: HeLa; test: Cell cycle arrest in human HeLa cells assessed as decrease in cell levels at G1 phase at 2 times IC50 after 24 hrs by propidium iodide staining-based flow cytometric method; assay type: functional; outline: as §2
[10] = tested on: HeLa; test: Cell cycle arrest in human HeLa cells assessed as accumulation at sub-G1 phase at 2 times IC50 after 24 hrs in presence of caspase-3 inhibitor Z-DEVD-FMK by propidium iodide-staining based flow cytometric method; assay type: functional
Outline: (§3)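 HeLa cells pretreated 2 h with 40 μM peptide caspase inhibitor (Z-DEVD-FMK caspase-3, Z-IETD-FMK caspase-8 or Z-LEHD-FMK caspase-9), then exposed to 2×IC50 compound; subG1 fraction by propidium iodide flow cytometry, compared with samples lacking inhibitor.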

[11] = tested on: HeLa; test: Cell cycle arrest in human HeLa cells assessed as accumulation at sub-G1 phase at 2 times IC50 after 24 hrs in presence of caspase-9 inhibitor Z-LEHD-FMK by propidium iodide-staining based flow cytometric method; assay type: functional; outline: as §3
[12] = tested on: HeLa; test: Cell cycle arrest in human HeLa cells assessed as accumulation at sub-G1 phase at 2 times IC50 after 24 hrs in presence of caspase-8 inhibitor Z-IETD-FMK by propidium iodide-staining based flow cytometric method; assay type: functional; outline: as §3
[13] = tested on: HeLa; test: Downregulation of MMP2 gene expression in human HeLa cells at 10 uM after 24 hrs by RT-qPCR method; assay type: functional, cell-based
[14] = tested on: HeLa; test: Downregulation of TIMP3 gene expression in human HeLa cells at 10 uM after 24 hrs by RT-qPCR method; assay type: functional, cell-based
[15] = tested on: HeLa; test: Upregulation of MMP9 gene expression in human HeLa cells at 10 uM after 24 hrs by RT-qPCR method; assay type: functional, cell-based
[16] = tested on: HeLa; test: Downregulation of VEGFA gene expression in human HeLa cells at 10 uM after 24 hrs by RT-qPCR method; assay type: functional, cell-based
[17] = tested on: HeLa; test: Downregulation of miR-21 expression in human HeLa cells at 10 uM after 24 hrs by RT-qPCR method; assay type: functional, cell-based
[18] = tested on: HeLa; test: Downregulation of miR-155 expression in human HeLa cells at 10 uM after 24 hrs by RT-qPCR method; assay type: functional, cell-based
[19] = tested on: HeLa; test: Downregulation of miR-133b expression in human HeLa cells at 10 uM after 24 hrs by RT-qPCR method; assay type: functional, cell-based
[20] = tested on: HeLa; test: Upregulation of miR-206 expression in human HeLa cells at 10 uM after 24 hrs by RT-qPCR method; assay type: functional, cell-based
[21] = tested on: Calf thymus DNA; test: Binding affinity to calf thymus DNA at 10 to 40 uM after 90 mins by UV/visible spectrophotometric analysis; assay type: nucleic-acid assay; conditions: Bos taurus
Outline: (§4)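 CT-DNA stock in 10 mM Tris-HCl pH 7.9 (A260/A280 1.89–2.01; concentration from ε260 6600 M–1 cm–1). Compound (10, 20 or 40 μM) plus CT-DNA (95 μM) in 40 mM bicarbonate pH 8.4, 37 °C 90 min; spectra 200–800 nm. Hyper/hypochromism at 259 nm from bound versus summed free compound and DNA extinction; triplicate.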

[22] = tested on: Calf thymus DNA; test: Binding affinity to calf thymus DNA assessed as hypochromism at 10 to 20 uM after 90 mins by UV/visible spectrophotometric analysis; assay type: nucleic-acid assay; conditions: Bos taurus; outline: as §4
[23] = tested on: Calf thymus DNA; test: Binding affinity to calf thymus DNA assessed as hypochromism at 40 uM after 90 mins by UV/visible spectrophotometric analysis; assay type: nucleic-acid assay; conditions: Bos taurus; outline: as §4
[24] = tested on: Calf thymus DNA; test: Binding affinity to calf thymus DNA after 90 mins by spectroscopic titration method; assay type: nucleic-acid assay; conditions: Bos taurus
Outline: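 Compound fixed at 40 μM titrated with CT-DNA (2.2–13 × 10–5 M) in 40 mM bicarbonate pH 8.4 after 90 min at 37 °C; absorbance at 259 nm per DNA level. Kb from slope/intercept ratio of [DNA]/(εa–εf) versus [DNA] plot; triplicate assays.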

[25] = tested on: Calf thymus DNA; test: Displacement of Hoechst 33258 from calf thymus DNA assessed as fluorescence intensity of compound-DNA complex at 22 uM by fluorescence spectrophotometric analysis relative to control; assay type: nucleic-acid assay; conditions: Bos taurus
Outline: (§5)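 CT-DNA 100 μM (per phosphate) in 40 mM bicarbonate pH 8.4 pretreated 20 min with Hoechst 33258 (28 μM final), then compound added stepwise. Excitation 350 nm, emission 390–550 nm, read at 444 nm, 10 nm slits; H–DNA as control. Quenching constant K by Stern–Volmer, I0/I versus r = [compound]/[DNA]; triplicate.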

[26] = tested on: Calf thymus DNA; test: Displacement of Hoechst 33258 from calf thymus DNA assessed as quenching constant by fluorescence spectrophotometric analysis; assay type: nucleic-acid assay; conditions: Bos taurus; outline: as §5
[27] = tested on: MRC5; test: Induction of DNA damage in human MRC5 cells assessed as formation of DNA breaks at 25 uM after 24 hrs by comet assay relative to control; assay type: functional
Outline: (§6)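 MRC-5 cells exposed 24 h to 3.125–25 μM compound; DNA damage scored as % tail DNA (tail intensity) by comet assay. PBS negative control; H2O2 50 μM 5 min in-gel positive control. Triplicate, repeated twice; mean ± SD.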

[28] = tested on: MRC5; test: Induction of DNA damage in human MRC5 cells assessed as formation of DNA breaks after 24 hrs by comet assay; assay type: functional, cell-based; outline: as §6
[29] = tested on: DNA; test: Induction of Escherichia coli pUC19 DNA cleavage at 0.05 to 0.4 mM after 90 mins by agarose gel electrophoresis method; assay type: nucleic-acid assay
Outline: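 Plasmid pUC19 (from E. coli XL1 blue; 460 ng, 12 nM) incubated with compound (0.05–0.4 mM; from 2 mM DMSO stock) in 20 μL 40 mM bicarbonate pH 8.4 at 37 °C for 90 min; 1% agarose gel in TAE at 80 V, ethidium bromide staining, UV at 312 nm; supercoiled/nicked/linear forms scored.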

[30] = tested on: DNA; test: Reversal of Fe2+-induced Escherichia coli pUC19 DNA cleavage at 1:1 compound to Fe2+ mole ratio after 90 mins by agarose gel electrophoresis method; assay type: functional
Outline: (§7)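 Compound (4 μL of 2 mM) preincubated with FeSO4 (1 or 2 μL of 8 mM; compound:Fe 1:1 or 1:2) in bicarbonate buffer 60 min at 37 °C, then pUC19 added for another 90 min; products resolved on 1% agarose gel, ethidium bromide stained.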

[31] = tested on: DNA; test: Reversal of Fe2+-induced Escherichia coli pUC19 DNA cleavage at 1:2 compound to Fe2+ mole ratio after 90 mins by agarose gel electrophoresis method; assay type: functional; outline: as §7

IC50 [1]: 12 µM | Activity [21]: Active | Activity [22]: 13% | Activity [23]: inactive | Kb [24]: 1.09 ×10³ /M | Activity [25]: 58% | K [26]: 3.3 | Activity [29]: inactive
Structure (SMILES): O=C(/C=C/c1ccc(C(=O)Nc2nnc(-c3ccc(O)c(O)c3)s2)cc1)c1ccccc1
Activity [2]: Active | IC50 [3]: 9.37 µM | IC50 [4]: 8.4 µM | IC50 [5]: 42.8 µM | IC50 [6]: 36 µM | Activity [7]: Active | Activity [8]: Active | Activity [9]: Active | Activity [10]: inactive | Activity [11]: inactive | Activity [12]: inactive | Activity [13]: Active | Activity [14]: Active | Activity [15]: Active | Activity [16]: inactive | Activity [17]: Active | Activity [18]: Active | Activity [19]: Active | Activity [20]: Active | Activity [27]: 45% | Activity [28]: Dose-dependent effect | Activity [30]: Active | Activity [31]: Active
